Compound activity from PubChem.
KDM4C inh – inhibitors of human demethylase GASC-1 KDM4C; GST-KDM4C 2-372, H3K9me3 peptide, LANCE TR-FRET; inhibition, % at 12.5 µM; Q9H3R0; 96,000 compounds, 0.15% hits;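 active = mean replicate inhibition above about 25%, with at least 55% of replicates also reaching it, limit read from the data, passing the limit was not always enough; inconclusive = only one of those two conditions met; inactive = neither condition met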
Target sequence (Q9H3R0 2-372 limits assumed): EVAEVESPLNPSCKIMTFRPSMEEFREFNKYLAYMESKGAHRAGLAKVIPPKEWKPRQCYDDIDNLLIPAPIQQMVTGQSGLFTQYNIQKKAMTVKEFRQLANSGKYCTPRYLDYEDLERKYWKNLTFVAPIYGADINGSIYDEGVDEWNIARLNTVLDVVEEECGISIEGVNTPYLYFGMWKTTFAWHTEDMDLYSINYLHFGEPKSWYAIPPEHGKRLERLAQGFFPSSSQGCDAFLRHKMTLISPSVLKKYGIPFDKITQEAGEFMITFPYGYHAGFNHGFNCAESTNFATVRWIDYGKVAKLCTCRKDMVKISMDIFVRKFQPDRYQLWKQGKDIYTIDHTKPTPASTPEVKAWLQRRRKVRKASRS
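Test system: N-terminal GST-fused human GASC-1 (KDM4C) fragment, residues 2-372; quantity: GASC-1 enzyme at 10 nM final in reaction; dosing: single dose; schedule: 30 min demethylation and 1 h detection at room temperature; signal: LANCE TR-FRET, excitation 340 nm, emissions 618 and 671 nm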
Pf Dd2 growth – P. falciparum Dd2 growth inhibition. SYBR Green, 72 h; hits give low values. activity change, % at 10 µM. 94,000 compounds, 2.3% hits. AID 1159554; in the data active = activity change below about -80%; inconclusive = no clear call, values can overlap the other calls
T cruzi growth-1 – inhibitors of T. cruzi proliferation; 77,000 compounds, 5.9% hits; AID 624255; inhibition, % at 8.34 µM; T. cruzi beta-gal in NIH3T3, GalScreen luminescence, 90 h;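 active = mean inhibition above about 93%, with at least 55% of replicates each passing it, limit read from the data, passing the limit was not always enough; inconclusive = only one of those two conditions holds; inactive = neither condition holds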
IDH1 R132H inh – IDH1 R132H (human) inhibition. 70,000 compounds, 0.18% hits. IDH1 R132H reductase, diaphorase/resazurin fluorescence, 60 min. O75874. inhibition, % at 10 µM. AID 624101; in the data active = inhibition above about 34%; inconclusive = no clear call, values can overlap the other calls; inactive = below about 11%
Target sequence (O75874 whole entry R132H): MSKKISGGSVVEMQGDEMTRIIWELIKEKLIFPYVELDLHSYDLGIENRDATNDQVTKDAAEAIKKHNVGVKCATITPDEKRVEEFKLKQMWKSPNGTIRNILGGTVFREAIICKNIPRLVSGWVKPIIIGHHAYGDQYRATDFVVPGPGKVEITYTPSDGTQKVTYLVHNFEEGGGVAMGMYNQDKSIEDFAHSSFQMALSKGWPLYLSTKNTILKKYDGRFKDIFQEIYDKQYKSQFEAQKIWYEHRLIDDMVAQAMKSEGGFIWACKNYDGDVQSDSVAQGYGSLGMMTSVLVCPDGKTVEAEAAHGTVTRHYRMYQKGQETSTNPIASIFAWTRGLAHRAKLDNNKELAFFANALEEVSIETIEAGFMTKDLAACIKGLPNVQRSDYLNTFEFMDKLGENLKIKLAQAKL
T cruzi growth-2 – inhibitors of T. cruzi proliferation | shares compounds with T cruzi growth-1 | T. cruzi beta-gal in NIH3T3, GalScreen luminescence, 90 h | inhibition, % at 8.35 µM | 5,600 compounds, 72% hits | AID 651739;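 active = mean replicate inhibition above about 95% and at least 55% of replicates individually reaching it, limit read from the data; inconclusive = only one of the two criteria is met; inactive = neither criterion is met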
T cruzi growth-3 – inhibitors of T. cruzi proliferation. 5,600 compounds, 21% hits. shares compounds with T cruzi growth-1. inhibition, % at 2.09 µM. T. cruzi beta-gal in NIH3T3, GalScreen luminescence, 90 h;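 active = mean inhibition above about 95%, with at least 55% of replicates also reaching it, limit read from the data; inconclusive = meets just one of the two conditions; inactive = meets neither condition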
3T3 cytotox – NIH/3T3 (mouse) viability loss | 5,600 compounds, 14% hits | AID 651742 | shares compounds with T cruzi growth-1 | cytotoxicity (signal decrease), % at 8.35 µM | NIH/3T3 viability, CellTiter-Glo ATP luminescence, 90 h;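 active = mean signal decrease across replicates above about 35% based on untreated-well scatter, with enough replicates individually passing, limit read from the data; inconclusive = no rule stated though some were filed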
NIH3T3 tox 2 – kills mouse NIH/3T3 fibroblasts. shares compounds with T cruzi growth-1. NIH/3T3 viability, CellTiter-Glo ATP luminescence, 90 h. inhibition, % at 24.9 µM. 5,600 compounds, 56% hits. AID 651744;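 active = mean loss of cell viability signal at or above a set limit, and enough replicates individually reaching it; inconclusive = meets only the mean limit or only the replicate share; inactive = meets neither condition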
Large screens that a line does not name were inactive (follow-up assays come after a bar, where shown). In the library only some 5.9% were active in any assay of this set; here they are far more common.

CO[C@@H]1CN(C)C(=O)c2cc(NC(=O)Nc3cccc(Cl)c3)ccc2OC[C@@H](C)NC[C@H]1C	none
C[C@@H]1CN([C@@H](C)CO)S(=O)(=O)c2ccc(C3=CCCC3)cc2O[C@@H]1CN(C)Cc1ccccc1F	T cruzi growth-1 113.9 (no result: IDH1 R132H inh) | T cruzi growth-2 99.2 | T cruzi growth-3 110.2 | 3T3 cytotox inactive | NIH3T3 tox 2 103.8
Cc1ccccc1S(=O)(=O)N1CC[C@@H]2[C@H]1c1cc(-c3ccc(C#N)cc3)ccc1N[C@@H]2CO	T cruzi growth-1 101 (no result: IDH1 R132H inh) | T cruzi growth-2 104 | T cruzi growth-3 inactive | 3T3 cytotox inactive | NIH3T3 tox 2 42
Cc1cc(C)cc(NC(=O)CN(c2cc([N+](=O)[O-])ccc2C)S(C)(=O)=O)c1	none (no result: KDM4C inh, Pf Dd2 growth, T cruzi growth-1)
C[C@H]1CN([C@@H](C)CO)C(=O)c2cc(/C=C/c3ccccc3)cnc2O[C@@H]1CN(C)Cc1ccccc1	T cruzi growth-1 106 | T cruzi growth-2 109 | T cruzi growth-3 inactive | 3T3 cytotox inactive | NIH3T3 tox 2 103
O=C(Nc1ccc(C(F)(F)F)cc1)Nc1ccc2c(c1)[C@@H]1C[C@H](CC(=O)N3CCc4ccccc4C3)O[C@H](CO)[C@@H]1O2	T cruzi growth-1 119 | T cruzi growth-2 inactive | T cruzi growth-3 122 | 3T3 cytotox inactive | NIH3T3 tox 2 inactive
COc1ccc(CN(C)C[C@@H]2OCCCC[C@@H](C)Oc3ccc(NC(=O)Nc4ccc(OC)cc4)cc3C(=O)N([C@H](C)CO)C[C@H]2C)cc1	Pf Dd2 growth inconclusive (no result: KDM4C inh, IDH1 R132H inh)
N#Cc1ccc(/C=C/C(=O)NCc2ccccc2)cc1	none (no result: KDM4C inh, Pf Dd2 growth, T cruzi growth-1)
O=S(=O)(c1cccs1)N1CCCCN2[C@@H](CO)[C@@H](c3ccc(C4=CCCCC4)cc3)[C@@H]2C1	none (no result: KDM4C inh, IDH1 R132H inh)
C[C@H](CO)N1C[C@H](C)[C@@H](CN(C)C(=O)Nc2ccc(C(F)(F)F)cc2)Oc2ncc(C3=CCCC3)cc2C1=O	T cruzi growth-1 102.4 (no result: IDH1 R132H inh) | T cruzi growth-2 102.9 | T cruzi growth-3 inactive | 3T3 cytotox inactive | NIH3T3 tox 2 73.9
COc1cccc(C#Cc2ccc3c(c2)O[C@@H](CN(C)S(=O)(=O)c2ccccc2F)[C@H](C)CN([C@H](C)CO)S3(=O)=O)c1	T cruzi growth-1 121.4 | T cruzi growth-2 107.4 | T cruzi growth-3 inactive | 3T3 cytotox inactive | NIH3T3 tox 2 44.7
C/C=C/c1ccc2c(c1)O[C@@H](CN(C)C(=O)Nc1ccc(C(F)(F)F)cc1)[C@H](C)CN([C@H](C)CO)S2(=O)=O	T cruzi growth-1 111.8 | T cruzi growth-2 inactive | T cruzi growth-3 103.2 | 3T3 cytotox 43.3 | NIH3T3 tox 2 54.8
CCC(=O)N1CC[C@@H]2[C@H]1c1cc(-c3ccc(C(=O)N(C)C)cc3)ccc1N[C@@H]2CO	T cruzi growth-1 105.1 (no result: IDH1 R132H inh) | T cruzi growth-2 inconclusive | T cruzi growth-3 inactive | 3T3 cytotox inactive | NIH3T3 tox 2 inactive
Cc1cccc(CSc2nnc(NC(=O)c3oc4ccc(F)cc4c3C)s2)c1	none (no result: KDM4C inh, Pf Dd2 growth, T cruzi growth-1)
O=C(Nc1ccc(S(=O)(=O)Nc2ccccn2)cc1)c1cccnc1	none (no result: KDM4C inh, Pf Dd2 growth, T cruzi growth-1)
CCCC#Cc1ccc([C@H]2[C@H]3CN(Cc4ccncc4)CCCCN3[C@H]2CO)cc1	T cruzi growth-1 95 (no result: IDH1 R132H inh) | T cruzi growth-2 105 | T cruzi growth-3 inactive | 3T3 cytotox 42 | NIH3T3 tox 2 81
O=S(=O)(c1ccc(F)cc1)N1CCCCN2[C@H](C1)[C@@H](c1ccc(-c3ccccc3F)cc1)[C@@H]2CO	T cruzi growth-1 107.3 (no result: KDM4C inh, IDH1 R132H inh) | T cruzi growth-2 101.0 | T cruzi growth-3 inactive | 3T3 cytotox inactive | NIH3T3 tox 2 42.1
COc1ccc(OC)c(S(=O)(=O)N(C)CC(=O)Nc2ccc(C(F)(F)F)cc2)c1	none (no result: KDM4C inh, Pf Dd2 growth, T cruzi growth-1)
C[C@H](CO)N1C[C@H](C)[C@H](CN(C)C(=O)Nc2ccc(C(F)(F)F)cc2)OCCCC[C@H](C)Oc2ccc(NC(=O)c3ccccc3)cc2C1=O	Pf Dd2 growth -82.5, T cruzi growth-1 inconclusive (no result: IDH1 R132H inh) | T cruzi growth-2 105.8 | T cruzi growth-3 108.6 | 3T3 cytotox inactive | NIH3T3 tox 2 inactive
Cc1noc(C)c1S(=O)(=O)N(C)C[C@@H]1OCCCC[C@@H](C)Oc2ccc(NS(=O)(=O)c3ccc(Cl)cc3)cc2C(=O)N([C@H](C)CO)C[C@@H]1C	none (no result: IDH1 R132H inh)
COc1cccc(S(=O)(=O)N2CCCCN3[C@H](C2)[C@H](c2ccc(-c4cccnc4)cc2)[C@@H]3CO)c1	T cruzi growth-1 105 (no result: IDH1 R132H inh) | T cruzi growth-2 103 | T cruzi growth-3 inactive | 3T3 cytotox inactive | NIH3T3 tox 2 inactive
O=C(Nc1cccc(F)c1)N1CCCCN2[C@H](CO)[C@@H](c3ccc(-c4ccccc4F)cc3)[C@@H]2C1	none (no result: IDH1 R132H inh)
N#C[C@H]1[C@H](c2ccc(C3=CCCCC3)cc2)[C@@H](CO)N1C(=O)c1cccc(F)c1	T cruzi growth-1 98.1 (no result: IDH1 R132H inh) | T cruzi growth-2 100.2 | T cruzi growth-3 inactive | 3T3 cytotox inactive | NIH3T3 tox 2 44.8
C[C@H]1CCCCO[C@@H](CN(C)S(=O)(=O)c2ccc(Cl)cc2)[C@@H](C)CN([C@@H](C)CO)C(=O)c2cc(NC(=O)CCC(F)(F)F)ccc2O1	Pf Dd2 growth -83, T cruzi growth-1 117 (no result: IDH1 R132H inh) | T cruzi growth-2 110 | T cruzi growth-3 inactive | 3T3 cytotox inactive | NIH3T3 tox 2 inactive
O=C(Nc1ccc(F)cc1)N1CCCCN2[C@@H](CO)[C@H](c3ccc(-c4ccncc4)cc3)[C@@H]2C1	none (no result: IDH1 R132H inh)
O=C(C[C@H]1CC[C@@H]2[C@H](COC[C@@H](O)CN2CCC(F)(F)F)O1)NCC1CCCCC1	T cruzi growth-1 107.5 (no result: IDH1 R132H inh) | T cruzi growth-2 inactive | T cruzi growth-3 inactive | 3T3 cytotox inactive | NIH3T3 tox 2 inactive
C[C@H](CO)N1C[C@H](C)[C@@H](CN(C)Cc2ccccc2F)Oc2cc(C3=CCCC3)ccc2S1(=O)=O	T cruzi growth-1 inconclusive | T cruzi growth-2 97.4 | T cruzi growth-3 inactive | 3T3 cytotox inactive | NIH3T3 tox 2 104.8
O=S(=O)(c1cccs1)N1CCCCN2[C@H](CO)[C@@H](c3ccc(Br)cc3)[C@@H]2C1	none (no result: IDH1 R132H inh)
O=C(Nc1ccccc1)N1CCCCN2[C@H](CO)[C@@H](c3ccc(C#Cc4cccnc4)cc3)[C@H]2C1	none (no result: IDH1 R132H inh)
C[C@H]1CN([C@@H](C)CO)C(=O)c2cc(/C=C/c3ccccc3)cnc2O[C@@H]1CN(C)Cc1ccccc1F	T cruzi growth-1 111.7 | T cruzi growth-2 111.1 | T cruzi growth-3 inactive | 3T3 cytotox inactive | NIH3T3 tox 2 105.2
O=C(CSc1nc2ccccc2o1)N1N=CCC1c1ccccc1 (stereo unspecified)	none (no result: KDM4C inh, Pf Dd2 growth, T cruzi growth-1)
C[C@@H]1CN([C@@H](C)CO)C(=O)c2cc(NC(=O)Nc3ccc(C(F)(F)F)cc3)ccc2O[C@@H](C)CCCCO[C@H]1CN(C)Cc1ccc(C(F)(F)F)cc1	T cruzi growth-1 inconclusive | T cruzi growth-2 inactive | T cruzi growth-3 inactive | 3T3 cytotox inactive | NIH3T3 tox 2 inactive
C[C@@H]1CCCCO[C@H](CN(C)Cc2ccc(C(F)(F)F)cc2)[C@H](C)CN([C@H](C)CO)C(=O)c2cc(NS(=O)(=O)c3cccs3)ccc2O1	T cruzi growth-1 101 (no result: IDH1 R132H inh) | T cruzi growth-2 99 | T cruzi growth-3 117 | 3T3 cytotox inactive | NIH3T3 tox 2 105
